Measurements as given in ChEMBL document CHEMBL1131092, “Prodrugs of anthracyclines for use in antibody-directed enzyme prodrug therapy” (J Med Chem, 1998).

Columns and labels:
L1210 = assay: Inhibitory activity was measured against murine L1210 leukemia cells.; assay type: functional, cell-based; details: Mus musculus
Procedure, shortened: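 Exponentially growing L1210 cells in RPMI were exposed to a range of concentrations for 72 h (37 °C, 5% CO2), with quadruplicate wells and medium-only controls. MTT (2.5 mg/mL in PBS) was added at 65 h, and formazan was dissolved in DMSO after 7 more h. IC50 is 50% growth inhibition versus untreated control; replicate CV <15%.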

[1] = Half life period at 200 ug/mL concentration of prodrug in the presence of 0.1 ug/mL Beta-glucuronidase (Escherichia coli) in phosphate buffer; details: in vitro
Escherichia coli = assay: Half life period at 200 ug/mL concentration of prodrug in the presence of 1 ug/mL Beta-glucuronidase (Escherichia coli) in phosphate buffer; details: in vitro

| Compound | IC50 (L1210) [µM] | T1/2 [1] [min] | T1/2 (Escherichia coli) [min] |
| --- | --- | --- | --- |
| COc1cccc2c1C(=O)c1c(O)c3c(c(O)c1C2=O)C[C@@](O)(C(C)=O)C[C@@H]3O[C@H]1C[C@@H](NC(=O)OCc2ccc(O[C@@H]3O[C@@H](C(=O)O)[C@@H](O)[C@H](O)[C@@H]3O)cc2)[C@H](O)[C@H](C)O1 | > 10 |  |  |
| COc1cccc2c1C(=O)c1c(O)c3c(c(O)c1C2=O)C[C@@](O)(C(=O)CO)C[C@@H]3O[C@H]1C[C@@H](NC(=O)OCc2ccc(O[C@@H]3O[C@@H](C(=O)O)[C@@H](O)[C@H](O)[C@@H]3O)c(Cl)c2)[C@H](O)[C@H](C)O1 | 17 | 55 |  |
| COc1cccc2c1C(=O)c1c(O)c3c(c(O)c1C2=O)C[C@@](O)(C(=O)CO)C[C@@H]3O[C@H]1C[C@@H](NC(=O)OCc2cc([N+](=O)[O-])ccc2O[C@@H]2O[C@@H](C(=O)O)[C@@H](O)[C@H](O)[C@@H]2O)[C@H](O)[C@H](C)O1 | 16.6 | 216 |  |
| COc1cccc2c1C(=O)c1c(O)c3c(c(O)c1C2=O)C[C@@](O)(C(=O)CO)C[C@@H]3O[C@H]1C[C@@H](NC(=O)OCc2cc(F)ccc2O[C@@H]2O[C@@H](C(=O)O)[C@@H](O)[C@H](O)[C@@H]2O)[C@H](O)[C@H](C)O1 | 31 | 30 |  |
| COc1cccc2c1C(=O)c1c(O)c3c(c(O)c1C2=O)C[C@@](O)(C(=O)CO)C[C@@H]3O[C@H]1C[C@@H](NC(=O)OCc2cc(Cl)ccc2O[C@@H]2O[C@@H](C(=O)O)[C@@H](O)[C@H](O)[C@@H]2O)[C@H](O)[C@H](C)O1 | 16.6 | > 240 | 30 |

The next compounds have a lower IC50 (L1210) than those just listed; values first:

| IC50 (L1210) [µM] | T1/2 [1] [min] | T1/2 (Escherichia coli) [min] | Compound |
| --- | --- | --- | --- |
| 8.8 | 26 |  | COc1cccc2c1C(=O)c1c(O)c3c(c(O)c1C2=O)C[C@@](O)(C(=O)CO)C[C@@H]3O[C@H]1C[C@@H](NC(=O)OCc2ccc(O[C@@H]3O[C@@H](C(=O)O)[C@@H](O)[C@H](O)[C@@H]3O)c(F)c2)[C@H](O)[C@H](C)O1 |
| 5.5 |  |  | COC(=O)[C@@H]1O[C@@H](Oc2ccccc2COC(=O)N[C@@H]2C[C@H](O[C@H]3C[C@](O)(C(C)=O)Cc4c(O)c5c(c(O)c43)C(=O)c3c(OC)cccc3C5=O)O[C@@H](C)[C@H]2O)[C@@H](OC(C)=O)[C@@H](OC(C)=O)[C@@H]1OC(C)=O |
| 2.21 | 37 |  | COc1cccc2c1C(=O)c1c(O)c3c(c(O)c1C2=O)C[C@@](O)(C(=O)CO)C[C@@H]3O[C@H]1C[C@@H](NC(=O)OCc2ccc(O[C@@H]3O[C@@H](C(=O)O)[C@@H](O)[C@H](O)[C@@H]3O)c([N+](=O)[O-])c2)[C@H](O)[C@H](C)O1 |
| 0.03 |  |  | COc1cccc2c1C(=O)c1c(O)c3c(c(O)c1C2=O)C[C@@](O)(C(C)=O)C[C@@H]3O[C@H]1C[C@H](N)[C@H](O)[C@H](C)O1 [DAUNORUBICIN] |
